STAT1 act-1: increases IFN-gamma driven STAT1 reporter signal. NIH 3T3 STAT1-luciferase reporter, luminescence; 100% = IFN-gamma alone, no compound. activation (% of control), % at 5.5 µM. 200,000 tested, 2.6% active. AID 932;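 active = activation above the screen-wide mean activation plus 3 SD, cut at about 130% in these data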;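 note: raw ratio to IFN-gamma control signal so 100% means no change and 0% no light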
STAT1 inh: STAT1 signaling inhibition. 200,000 tested, 0.35% active. NIH 3T3 STAT1-luciferase reporter, IFN-gamma, luminescence. inhibition, % at 5.5 µM. AID 920;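 active = inhibition above a set limit, the mean inhibition across all tested compounds plus 3 SD, cut at about 34% in these data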;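 note: 0% = IFN-gamma with DMSO and 100% = IFN-gamma with 300 µM nifuroxazide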
APP 5'UTR act: APP 5'UTR luciferase reporter activation; SH-SY5Y APP 5'UTR luciferase reporter, luminescence; zero percent = DMSO vehicle wells; AID 1276; activation, % at 2 µM; 190,000 tested, 1% active;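 active = activation above a set limit, based on mean plus 3 SD of controls, cut at about 140% in these data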
STAT3 act-1: activators of IL-6 induced STAT3 signaling; U3A cells, IL-6 STAT3-luciferase reporter, luminescence; 100% = signal with IL-6 EC80 alone; 190,000 tested, 0.91% active; activation (% of control), % at 5.6 µM;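 active = activation above the screen-wide mean of compound activation plus 3 SD, cut at about 130% in these data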;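 note: 0% = background luminescence of wells with medium and substrate only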
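Test system: STAT3-luciferase reporter U3A cells; Detection: reporter luminescence signal; Times: 1 h compound pre-exposure, 6 h IL-6 stimulation, 37 °C; Benchmarks: IL-6-only high control; Also added: IL-6 stimulus at 33 ng/mL final.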
STAT3 inh: reduces IL-6 driven STAT3 reporter signal; AID 862; inhibition, % at 5.5 µM; 190,000 tested, 0.89% active; U3A cells, IL-6 STAT3-luciferase reporter, luminescence; host cell line lacks STAT1;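 active = inhibition above the mean inhibition across all screened compounds plus 3 SD, cut at about 44% in these data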;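 note: 0% = DMSO only wells and 100% = 100 µM nifuroxazide control wells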
NF-kB expr up: compounds increasing NF-kB expression in human neuronal cells. 190,000 tested, 1.6% active. fold change at 12.5 µM. AID 1239. NF-kB reporter expression; hits give high values; in the data active = fold change above about 3.3
STAT3 act-2: confirmation of STAT3 signaling activators; potentiation (% of control), % at 5.7 µM; 1,200 tested, 64% active; U3A STAT3-luciferase reporter, IL-6 potentiation, luminescence; U3A cells lack STAT1; 100 means same as IL-6 alone; shares compounds with STAT3 act-1;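 active = percent activation of the STAT3 luciferase reporter above a set limit taken from the earlier primary screen, cut at about 130% in these data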;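 note: 0% = background signal of medium plus substrate and 100% = median of IL-6 with DMSO wells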
NFkB act STAT3ct: activates NF-kappaB, counter-screen to STAT3 activators | human cells, NF-kappaB reporter activation | AID 1309 | activation (% of control), % at 5.7 µM | 1,200 tested, 11% active | shares compounds with STAT3 act-1; in the data active = activation above about 120%;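 note: reporter induced by TNF-alpha stimulation; 100% = median of stimulated DMSO wells and 0% = no signal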
STAT1 act-2: activates STAT1, counter-screen to STAT3 activators; AID 1318; NIH 3T3 STAT1-luciferase reporter, IFN-gamma, luminescence; activation (% of control), % at 5.7 µM; 1,200 tested, 13% active; shares compounds with STAT3 act-1;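 active = activation above the solvent-only control well mean plus 3 SD, set per screening run, cut at about 120% in these data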;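 note: 100% = IFN-gamma with DMSO median signal so 100% means no change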
The depositor's hits bear a star; x = no result given. Hits are enriched below; roughly 4.9% of the tested compounds scored in any of these assays.

SMILES	STAT1 act-1	STAT1 inh	APP 5'UTR act	STAT3 act-1	STAT3 inh	NF-kB expr up	STAT3 act-2	NFkB act STAT3ct	STAT1 act-2
CC(=O)N1N=C(c2ccccc2O)OC1(C)CC(=O)Nc1ccccc1 (centres undefined)	99	1	2	139*	-46	0.88	140*	99	97
CC(=O)N1CC23C=CC(CC2CC12CCCCCC2)O3 (centres undefined)	93	6	6	95	10	0.87	x	x	x
COc1ccc(NC(=S)Nc2ccc3snnc3c2)cc1	109	-12	41	93	11	1.4	x	x	x
Cn1cc(/C=N\NC(=O)C2COc3ccccc3O2)c2ccccc21 (centres undefined)	87	15	4	104	-6	1.2	x	x	x
COC(=O)c1ccc(N2CCN(CC(=O)c3ccc(-c4ccccc4)cc3)CC2)c([N+](=O)[O-])c1	108	-9	6	144*	-43	1.3	138*	108	124*
COc1cccc(C(=O)OCC(=O)c2c[nH]c3ccccc23)c1O	103	-4	25	144*	-50	1.3	138*	114	94
O=C(Cc1ccccc1)Nn1c(O)c(/C=C2\C=Nc3ccccc32)sc1=S	106	-4	-6	170*	-91	1.1	116	106	102
CCOC(=O)c1[nH]c2ccccc2c1NC(=S)Nc1cccc(C)c1C	87	14	51	164*	-74	1.1	156*	111	91
COc1ccccc1C(=O)COC(=O)c1ccccc1O	103	-6	20	151*	-56	1.1	150*	106	105
NC(=O)C1=C[C@@H](c2ccccc2)C[C@@H](OCc2ccc(CO)cc2)O1	97	4	-10	x	x	1.1	x	x	x
c1ccc(-c2nnc(CN3CCCc4ccccc43)o2)cc1	101	-1	4	145*	-49	1.2	124	105	102
COc1ccc(C2c3[nH]c4ccccc4c3CCN2C(=O)c2cn3ccccc3n2)c(F)c1 (centres undefined)	125	-29	34	161*	-64	1.3	159*	111	105
O=C(COc1ccc2ccccc2c1Br)N1CCN(c2ccccn2)CC1	101	-1	6	101	2	1	x	x	x
Cc1cccc(N(C(=O)CCC(=O)Nc2cccnc2)C(C(=O)NC2CCCC2)c2ccncc2)c1 (centres undefined)	103	-4	2	101	-1	1.2	x	x	x
CCC(C)NCCCOc1c(C)cc(C)cc1Br (centres undefined)	93	7	24	84	20	1.1	x	x	x
C=CCn1c(=O)c2ccccc2n2c(SCc3nc4ccccc4s3)nnc12	111	-12	50	144*	-47	1.1	142*	123*	135*
CCOC(=O)C1=C(C)OC(N)=C(C#N)C1c1cc2c(cc1[N+](=O)[O-])OCO2 (centres undefined)	86	15	-12	89	18	1.2	x	x	x
Cn1ncc(Cl)c1C(=O)N1CCc2ccccc21	98	2	-5	155*	-63	1.1	140*	105	97
CCc1ccc2c(c1)C(=O)c1ccccc1C2=O	120	-22	99	142*	-48	3.5*	151*	131*	165*
COc1cc(C2C(C#N)=C(N)Oc3cc(O)ccc32)cc2c1OCO2 (centres undefined)	105	-7	5	102	2	1.1	x	x	x
CN(Cc1cc(=O)[nH]c2ccccc12)C(=O)c1ccccc1	104	-5	31	136*	-36	1.3	121	104	111
Brc1cc(Br)c2nc(-c3cccs3)ccc2c1	107	-7	-6	145*	-48	1.4	133	115	125*
CCOc1ccc(NC(=S)N(CCOC)C(C)c2cccnc2)cc1 (centres undefined)	95	6	6	99	7	1.2	x	x	x
COc1ccccc1-c1nnc(SCC(=O)N2CCOCC2)o1	124	-26	25	151*	-60	1.6	159*	106	106
COc1ccc(N=Cc2[nH]c3ccccc3c2O)cc1	106	-7	87	117	-16	1.7	x	x	x
SMILES	STAT1 act-1	STAT1 inh	APP 5'UTR act	STAT3 act-1	STAT3 inh	NF-kB expr up	STAT3 act-2	NFkB act STAT3ct	STAT1 act-2
O=C(Nc1nc(-c2cccs2)cs1)c1cc2ccccc2oc1=O	106	-7	2	88	19	1.4	x	x	x
CCOc1ccc(NC(=O)C(C)Oc2ccccc2C(=O)Nc2ccc(C)c(Cl)c2)cc1 (centres undefined)	109	-10	-13	149*	-61	1.1	137*	111	103
O=C(NCCSc1c[nH]c2ccccc12)c1ccco1	109	-10	-1	140*	-42	1.7	121	110	133*
Cc1ccc(C(=O)c2cc([N+](=O)[O-])ccc2N2CCCCC2)c(C)c1	100	0	-96	137*	-39	3.9*	116	152*	108
COc1ccc(Cl)cc1NC(=O)c1[nH]nc(OC)c1[N+](=O)[O-]	93	5	-1	144*	-35	0.83	140*	96	95
C=CCn1c(SCC#N)nc2ccccc2c1=O	106	-6	7	136*	-37	0.98	122	99	104
Cc1ccc(-n2nc(C)c3c2OC(N)=C(C#N)C3c2ccncc2)cc1 (centres undefined)	90	12	14	125	-25	1.1	x	x	x
Cc1[nH]n2c(=O)c3c(nc2c1-c1ccc(Cl)cc1)CCC3	104	-6	42	96	11	1.5	x	x	x
Cn1nc(-c2ccc(Cl)cc2)c2cc(C(=O)NCC3CCCO3)sc21 (centres undefined)	90	11	-8	167*	-77	0.57	147*	102	92
Fc1cccc2sc(Nc3nc4ccccc4s3)nc12	121	-24	96	177*	-92	1.2	210*	129*	156*
Oc1ccc2ccccc2c1/C=N/c1nc2c(s1)CCCC2	102	-2	20	154*	-65	0.88	136*	104	94
O=C(Nc1ccc(N2C(=O)C3CCCCC3C2=O)cc1Cl)c1cccs1 (centres undefined)	113	-12	-9	100	4	1.4	x	x	x
c1ccc(-c2ncc(CSc3nncn3-c3ccccc3)s2)cc1	98	2	1	93	12	1.1	x	x	x
COc1ccc(NS(=O)(=O)c2cc(NC(=O)c3cnccn3)ccc2OC)cc1Br	98	1	13	103	4	1.3	x	x	x
